SMILES strings stand for the structures. “And” between values parts separate entries of the source, which are not always exact repeats. Equal values may be shown once.

The text below walks through data of ChEMBL document CHEMBL1126613, “Centrally acting serotonergic agents. Synthesis and structure-activity relationships of C-1- or C-3-substituted derivatives of 8-hydroxy-2-(di-n-propylamino)tetralin” (J Med Chem, 1993).

The test system of experiment [1] is Rattus norvegicus. The experiment can be described thus: Effect on the synthesis rate of dopamine (DOPA) accumulation at the dose of 9.7 umol/kg in the rat ventral limbic brain region. Type of experiment: functional, Limbic system. In outline:
(§1)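 Male Sprague-Dawley rats dosed sc with drug or vehicle at time zero. NSD 1015 (100 mg/kg ip) given 15 min later to block aromatic decarboxylase. Brain DOPA and 5-HTP measured by electrochemical detection with peak integration. Expressed as percent change from NSD 1015 plus saline controls. Control and test groups N = 6 each, compared by unpaired t test.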

The test system of experiment [2] is Mus musculus. Briefly: In vivo effective dose administered subcutaneously in mouse hypothermia assay. Type of experiment: functional. The note with it: sc. In outline:
(§2)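 Charles River CF-1 mice (18-22 g, 4 per dose), housed individually 20 min before testing. Rectal temperature taken before dosing and 20 min after (sc 0.1 mL; oral 0.2 mL by gavage needle). A drop of ≥2 °F counted as positive. Doses started at 30 mg/kg and fell by half-log until 0/4 responded.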

Experiment [3] deals with Mus musculus. Briefly: Tested in vivo for the maximum temperature decrease in mouse hypothermia assay. In kind it is functional. In outline: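 CF-1 mice (18-22 g, 4 per dose), dosed sc or orally. Rectal temperature measured before dosing and 20 min after. The mean maximum temperature drop (°F) at 20 min after any dose is recorded as an efficacy index.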
The test system of experiment [4] is Rattus norvegicus. The experiment can be described thus: Effect on the synthesis rate of 5 HTP accumulation at the dose of 9.7 uM/kg in the rat ventral limbic brain region. In kind it is functional, Limbic system. A digest of the protocol: as §1
In experiment [5] the test system is Mus musculus. Briefly: Tested in vivo for the effective dose administered orally in mouse hypothermia assay. Type of experiment: functional. The note with it: po. In outline: as §2
Experiment [6] concerns Rattus norvegicus. Briefly: Effect on the synthesis rate of 5 HTP accumulation at 68 umol/kg in the rat ventral limbic brain region. In kind it is functional, Limbic system. A digest of the protocol: as §1
Experiment [7] deals with Rattus norvegicus. The experiment can be described thus: Effect on the synthesis rate of 5 HTP accumulation at 3.4 umol/kg in the rat ventral limbic brain region. In kind it is functional, Limbic system. In outline: as §1
The species named for experiment [8] is Felis catus. Briefly: Maximum decrease observed. In kind it is functional. Set-up: unit not given here.
Experiment [9] concerns Felis catus. The experiment can be described thus: (§3) Dose on arterial blood pressure (BP) in anesthetized cat. Type of experiment: functional. In outline:
(§4)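 Adult cats (2.5-4.0 kg) anesthetized with ketamine 11 mg/kg im, then chloralose 80 mg/kg iv. Femoral artery cannulated for blood pressure, femoral vein for drug. Ventilated, paralyzed with gallamine 4 mg/kg iv, rectal temperature held at 37-38 °C. Cumulative iv doses given at 20-min intervals. Maximum decrease reported following a 1 mg/kg iv dose.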

Experiment [10] deals with Felis catus. Briefly: Maximum decrease observed following 1 mg/kg dose. Type of experiment: functional.
Experiment [11] deals with Rattus norvegicus. The experiment can be described thus: Effect on the synthesis rate of dopamine (DOPA) accumulation at 3.4 umol/kg in the rat ventral limbic brain region. In kind it is functional, Limbic system. A digest of the protocol: as §1
Experiment [12] deals with Rattus norvegicus. Briefly: Effect on the synthesis rate of dopamine (DOPA) accumulation at the dose of 68 umol/kg in the rat ventral limbic brain region. Type of experiment: functional, Limbic system. A digest of the protocol: as §1
In experiment [13] the test system is Mus musculus. Briefly: Behavioral time in mouse face to face assay at 0 umol/kg administered intraperitoneally. In kind it is functional. In outline:
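Male CF-1 mice (Charles River, 19-29 g), 8 pairs per dose, dosed sc, ip or orally in 0.25% methylcellulose or 0.1% citric acid; 30 min absorption housed with familiar partner. Pairs from different home cages placed in small litter-floored cage; face-to-face interaction duration scored visually for 3 min. Wilcoxon rank sum (two-tailed) vs daily control, p < 0.05.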

For experiment [14], the species on record is Felis catus. Briefly: Dose at which the SND has been reduced to 50% of the pretreatment value. In kind it is functional. In outline:
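Adult cats (2.5-4.0 kg), ketamine 11 mg/kg im then chloralose 80 mg/kg iv, ventilated, gallamine-paralyzed, rectal temperature 37-38 °C. Sympathetic nerve discharge quantified by cumulative integration. Cumulative iv doses were given at 20-min intervals. Value is the dose reducing discharge to 50% of pretreatment.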

Experiment [15] deals with Rattus norvegicus. Briefly: Effect on the synthesis rate of dopamine (DOPA) accumulation at the dose of 10 umol/kg in the rat ventral limbic brain region. In kind it is functional, Limbic system. In outline: as §1
Experiment [16] relates to Rattus norvegicus. The experiment can be described thus: Effect on the synthesis rate of 5 HTP accumulation at the dose of 10 umol/kg in the rat ventral limbic brain region. In kind it is functional, Limbic system. A digest of the protocol:
as §1

The test system of experiment [17] is Mus musculus. Briefly: Behavioral time in mouse isolation-induced aggression behavioral assay at 9.1 umol/kg administered intraperitoneally (*P<0.05). Type of experiment: functional. A digest of the protocol:
(§5)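 Isolated male CF-1 resident mice, housed singly ≥1 month and weighing 28-30 g at testing, were dosed ip or orally in 0.25% methylcellulose or 0.1% citric acid. Dosing was blind, 6 per group (n=12 vehicle). After 30 min an untreated group-housed intruder was introduced. Latency to fighting was recorded, capped at 600 s. Residents rested ≥3 days before reuse. Wilcoxon rank sum.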

Experiment [18] deals with Mus musculus. Briefly: Behavioral time in mouse isolation-induced aggression assay 0.3 umol/kg administered intraperitoneally. Type of experiment: functional. A digest of the protocol:
as §5

Experiment [19] relates to Felis catus. Described as §3. In kind it is functional. This is another data set of the same source.
In experiment [20] the test system is Rattus norvegicus. Briefly: Effect on the synthesis rate of 5 HTP accumulation at the dose 0.3 umol/kg in the rat ventral limbic brain region. Type of experiment: functional, Limbic system. A digest of the protocol:
(§6)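 Male Sprague-Dawley rats were given test drug or vehicle sc at time zero, then NSD 1015 (100 mg/kg ip) 15 min later. DOPA and 5-HTP were measured electrochemically by peak integration. Results are expressed as percent change from NSD 1015 plus saline controls. Groups of 6 vs control 6, unpaired t test.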

Experiment [21] concerns Mus musculus. Briefly: Behavioral time in mouse isolation-induced aggression assay 0 umol/kg administered intraperitoneally. In kind it is functional. In outline:
as §5

Experiment [22] relates to Mus musculus. The experiment can be described thus: Behavioral time in mouse isolation-induced aggression behavioral assay at 30 umol/kg administered intraperitoneally (*P<0.05). In kind it is functional. A digest of the protocol:
as §5

In experiment [23] the test system is Mus musculus. Briefly: Behavioral time in mouse face to face assay at 3.0 umol/kg administered subcutaneously. Type of experiment: functional. In outline: (§7)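 Male CF-1 mice (19-29 g), 8 pairs per dose, dosed sc, ip or orally in 0.25% methylcellulose or 0.1% citric acid. Pairs from the same home cage are held together for 30 min. Pairs from different cages are then placed in a small litter-floored cage, and face-to-face interaction is timed visually for 3 min. Comparison with the daily control by two-tailed Wilcoxon rank sum, p<0.05.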

The subject of experiment [24] is Rattus norvegicus. Briefly: Effect on the synthesis rate of dopamine (DOPA) accumulation at the dose of 3.0 umol/kg in the rat ventral limbic brain region. Type of experiment: functional, Limbic system. A digest of the protocol: as §6
Experiment [25] concerns Mus musculus. Briefly: Behavioral time in mouse isolation-induced aggression assay at 0 umol/kg administered intraperitoneally. In kind it is functional. A digest of the protocol: as §5
Experiment [26] deals with Rattus norvegicus. The experiment can be described thus: Effect on the synthesis rate of dopamine (DOPA) accumulation at the dose of 0.3 umol/kg in the rat ventral limbic brain region. Type of experiment: functional, Limbic system. In outline:
as §6

In experiment [27] the test system is Rattus norvegicus. Briefly: Effect on the synthesis rate of 5 HTP accumulation at the dose of 3.0 umol/kg in the rat ventral limbic brain region (*P<0.05). In kind it is functional, Limbic system. A digest of the protocol: as §6
Experiment [28] concerns Mus musculus. The experiment can be described thus: Behavioral time in mouse face to face assay at 30 umol/kg administered subcutaneously. Type of experiment: functional. In outline: as §7
Experiment [29] has as its system Mus musculus. The experiment can be described thus: Behavioral time in mouse isolation-induced aggression assay at 3.0 umol/kg administered intraperitoneally (*P<0.05). In kind it is functional. A digest of the protocol:
as §5

In experiment [30] the test system is Felis catus. The experiment can be described thus: Maximum decrease on arterial blood pressure at 1 mg/kg. Type of experiment: functional. In outline:
as §4

Experiment [31] has as its system Mus musculus. The experiment can be described thus: Behavioral time in mouse face to face assay at 30 umol/kg administered subcutaneously (*P<0.05). Type of experiment: functional. In outline:
as §7

In experiment [32] the test system is Mus musculus. The experiment can be described thus: Behavioral time in mouse face to face assay at dose of 0 umol/kg administered. In kind it is functional. In outline:
as §7

The subject of experiment [33] is Mus musculus. Briefly: Behavioral time in mouse isolation-induced aggression assay at 0.9 umol/kg administered intraperitoneally. Type of experiment: functional. A digest of the protocol:
as §5

Consider `CCCN[C@@H]1CCc2cccc(OC)c2[C@@H]1CC1CC1`, for which the Change is 5% in the experiment with Rattus norvegicus [1] and -25.8% in the experiment with Rattus norvegicus [4]. This compound gave an ED50 in the experiment with Mus musculus [2] of 31 µmol/kg. In the experiment on Mus musculus [3], this compound came in with a TMP.decrease of 7.4 degrees F.
Turning to `C=CC[C@@H]1c2c(cccc2OC)CC[C@H]1NCCC` (relative stereo), the ED50 with Mus musculus [5] is 59 µmol/kg; in the experiment on Mus musculus [2] it was 14 µmol/kg; in the experiment listed under Felis catus [14] it was 1.35 µmol/kg. Moreover, the Change with Rattus norvegicus [6] is -16%; in the experiment with Rattus norvegicus [7] it was -6.9%; in the experiment with Rattus norvegicus [11], -4.3%; in the experiment on Rattus norvegicus [12], 8.1%. The Max decrease in the experiment listed under Felis catus [8] is recorded as 16; with Felis catus [10], 66. The same compound came in with a BP in the experiment on Felis catus [9] of 71%. For the same compound, in the experiment with Mus musculus [3], the TMP.decrease is 10.2 degrees F and 5.8 degrees F. Besides, the Time with Mus musculus [13] is 0.4 s.
For the compound `C=CC[C@@H]1c2cccc(OC)c2CC[C@H]1NCCC` (relative stereo), the Change in the experiment with Rattus norvegicus [15] is reported as -15%; with Rattus norvegicus [16] it was 2.7%.
On to `CCCN(CCC)C1CCc2cccc(O)c2C1` (stereo not given) [8-OH-DPAT], for which the ED50 in the experiment on Mus musculus [5] was 9.7 µmol/kg; in the experiment with Mus musculus [2], 1 µmol/kg; in the experiment listed under Felis catus [14], 0.03 µmol/kg. For the same compound, the Time in the experiment with Mus musculus [17] is listed as 437 s; with Mus musculus [18] it was 11 s; with Mus musculus [21], 6 s; with Mus musculus [22], 351 s; in the experiment with Mus musculus [23], 1.6 s; in the experiment on Mus musculus [25], 177 s. In addition, the Time with Mus musculus [28] turned out to be 5 s; in the experiment on Mus musculus [29] it was 310 s; in the experiment on Mus musculus [31], 4.4 s; with Mus musculus [32], 1.1 s; in the experiment with Mus musculus [33], 20 s. Moreover, the “BP (ED50)” value in the experiment with Felis catus [19] is 66%. In addition, the Max decrease in the experiment listed under Felis catus [8] stood at 2; in the experiment on Felis catus [30], 57. The Change with Rattus norvegicus [20] is -37%; in the experiment on Rattus norvegicus [24], 3.2%; in the experiment with Rattus norvegicus [26] it was 16%; with Rattus norvegicus [27] it was -48%. Also, the TMP.decrease in the experiment on Mus musculus [3] was 7.2 degrees F and 7.5 degrees F.
